Assay results as given in ChEMBL document CHEMBL3621150, “Characterization of 2,4-Diamino-6-oxo-1,6-dihydropyrimidin-5-yl Ureido Based Inhibitors of Trypanosoma brucei FolD and Testing for Antiparasitic Activity” (J Med Chem, 2015).
The source made the active and inactive calls. The rule behind the calls is not given here.

How the values were obtained:
[1] = tested on: THP-1; assay: Cytotoxicity against macrophages differentiated from human THP1 cells assessed as cell viability after 72 hrs by MTT assay; assay type: cell-based; conditions: THP-1, 72 h
Method in brief: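 THP1-differentiated macrophages, 10⁵ cells/well, adhered overnight, then exposed to a compound concentration range for 72 h at 37 °C. MTT at 0.5 mg/mL added for 4 h in the dark, and formazan dissolved in isopropanol. Absorbance read at 570 nm with 660 nm background. Viability given relative to untreated cells, and IC₅₀ from linear regression.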

[2] = tested on: Trypanosoma brucei brucei; assay: Antiparasitic activity against bloodstream form of Trypanosoma brucei brucei 427 […] assessed as growth inhibition after 72 hrs by Alamar Blue assay; assay type: functional, organism-based
[3] = Selectivity index, ratio of IC50 for macrophages differentiated from human THP1 cells to IC50 for bloodstream form of Trypanosoma brucei brucei 427; assay type: toxicity, cell-based, THP-1; conditions: read-out: Ratio IC50
Method in brief: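 Bloodstream-form T. b. brucei 427 in HMI-9 with 10% heat-inactivated FBS at 37 °C, 5% CO2: about 2,000 cells per well with serial drug dilutions for 72 h, then resazurin 45.5 μM for 4 h, fluorescence ex 528/em 590 nm. THP1-differentiated macrophages at 10⁵ cells/well: 72 h at 37 °C, MTT 4 h, A570 minus 660 nm versus untreated. Both IC50s by linear regression.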

[4] = Inhibition of Trypanosoma brucei FolD dehydrogenase activity assessed as formation of 5,10-CH=THF from 5,10-CH2-THF after 5 mins by spectrophotometric analysis
Method in brief: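 Recombinant T. brucei FolD from E. coli BL21 (DE3), Ni²⁺-affinity purified. Assay at 27 °C in 25 mM MOPS pH 7.3 with 30 mM 2-mercaptoethanol, 35 μM mTHF and 1 mM NADP⁺, started with NADP⁺. Reaction stopped at 5 min with an equal volume of 1 M HCl, product read at 350 nm (ε 24.9 mM⁻¹ cm⁻¹). Compounds from 10 mM DMSO stocks, first tested at 0–50–100 μM. Data fitted to a competitive model by linear regression.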

[5] = Competitive inhibition of Pseudomonas aeruginosa FolD dehydrogenase activity
[6] = Competitive inhibition of recombinant Leishmania major hexahistidine-tagged FolD dehydrogenase activity expressed in Escherichia coli by Michaelis-Menten plot analysis in presence of 5,10-CH2-THF
[7] = Trypanosoma brucei, 427, 72 h, read-out: IC50

Row | SMILES | IC50 [1] [µM] | IC50 [2, 7] [µM] | selectivity ratio [3] | IC50 [4] [µM] | growth inhibition (GI) [2] | IC50 [2] | Ki [4] [µM] | Ki [5] [µM] | Ki [6] [µM]
1 | Nc1nc(N)c(NC(=O)Nc2ccc(C(=O)O)cc2)c(=O)[nH]1 | 97 | 74 | 1.3 | 83 | – | – | – | – | –
2 | Cc1ccc(C(=O)Nc2ccc(S(=O)(=O)O)c3cc(S(=O)(=O)O)cc(S(=O)(=O)O)c23)cc1NC(=O)c1cccc(NC(=O)Nc2cccc(C(=O)Nc3cc(C(=O)Nc4ccc(S(=O)(=O)O)c5cc(S(=O)(=O)O)cc(S(=O)(=O)O)c45)ccc3C)c2)c1 | – | – | – | – | Active | – | – | – | –
3 | CCOC(=O)c1ccc(NC(=O)Nc2c(N)nc(N)[nH]c2=O)cc1 | 97 | 89 | 1.1 | 250 | – | – | – | – | –
4 | CCOC(=O)CC[C@H](NC(=O)c1ccc(NC(=O)Nc2c(N)nc(N)[nH]c2=O)cc1)C(=O)OCC | 205 | 92 | 2.2 | 250 | – | – | – | – | –
5 | Nc1nc(N)c(NC(=O)Nc2ccc(C(=O)NCCCC(=O)O)cc2)c(=O)[nH]1 | 98 | – | – | 213 | – | Not Active | 168 | – | –
6 | C[C@H](NC(=O)c1ccc(NC(=O)Nc2c(N)nc(N)[nH]c2=O)cc1)C(=O)O | 113 | – | – | 6.3 | – | Not Active | 3.2 | – | –
7 | Nc1nc(N)c(NC(=O)Nc2ccc(C(=O)N[C@@H](CCC(=O)O)C(=O)O)cc2)c(=O)[nH]1 | 194 | 49 | 4 | 2.2 | – | – | 1.1 | – | –
8 | Nc1nc2c(c(=O)[nH]1)N1C(=O)N(c3ccc(C(=O)NC(CCC(=O)O)C(=O)O)cc3)CC1CN2 (stereo unspecified) | 103 | 57 | 1.8 | 20 | – | – | 8.5 | 0.03 | 0.105
9 | Nc1nc(N)c(NC(=O)Nc2ccc(C(=O)N[C@@H](CCCC(=O)O)C(=O)O)cc2)c(=O)[nH]1 | 90 | – | – | 1 | – | Not Active | 0.48 | – | –
10 | Nc1nc(N)c(NC(=O)Nc2ccc(C(=O)N[C@@H](Cc3ccc(O)cc3)C(=O)O)cc2)c(=O)[nH]1 | 77 | – | – | 9.3 | – | Not Active | 7.3 | – | –
11 | Nc1nc(N)c(NC(=O)Nc2ccc(C(=O)N[C@@H](Cc3ccccc3)C(=O)O)cc2)c(=O)[nH]1 | 94 | – | – | 1.1 | – | Not Active | 0.54 | – | –
12 | N=C(N)c1ccc(OCCCCCOc2ccc(C(=N)N)cc2)cc1 [PENTAMIDINE] | – | 0.0016 | – | – | – | – | – | – | –
